SMILES strings stand for the structures. The source made the active and inactive calls. The rule behind the calls is not given here.

Assay [1] deals with T1, P2Y purinoceptor 2 (Homo sapiens, UniProt P41231). The experiment in a line: Agonist activity at P2Y2 receptor expressed in human 1321 cells at 100 uM by calcium mobilization assay. Format: functional, cell-based. In outline: (§1)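 1321N1 human astrocytoma cells expressing the recombinant receptor were loaded with Fluo-3 AM (2.5 µM final) for 60 min at 25 °C. Assay buffer: KCl 10, NaCl 118, CaCl2 2.5, MgCl2 1, HEPES 20, glucose 10 mM, pH 7.4. Cells were washed and then stimulated with compound. Intracellular calcium was read as the change in fluorescence (FLIPR). Values are EC50 in µM. SR means 5–20% of maximal response at the top concentration, usually 100 µM. NR means no response.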
T1 sequence (P41231 whole entry): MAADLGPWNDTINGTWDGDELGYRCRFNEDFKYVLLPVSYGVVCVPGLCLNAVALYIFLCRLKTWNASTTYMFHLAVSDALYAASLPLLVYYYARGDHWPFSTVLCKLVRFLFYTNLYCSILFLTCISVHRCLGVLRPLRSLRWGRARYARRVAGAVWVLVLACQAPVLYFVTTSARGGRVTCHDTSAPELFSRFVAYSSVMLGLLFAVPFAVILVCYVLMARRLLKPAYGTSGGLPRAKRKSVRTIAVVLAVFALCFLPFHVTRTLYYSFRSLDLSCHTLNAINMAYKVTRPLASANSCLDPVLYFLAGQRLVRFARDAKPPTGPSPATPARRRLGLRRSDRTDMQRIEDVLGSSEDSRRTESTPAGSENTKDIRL

In a further assay the target is P2Y purinoceptor 1 (Homo sapiens, UniProt P47900). In words: Agonist activity at human recombinant P2Y1 receptor expressed in human 1321 cells at 100 uM by calcium mobilization assay. Format: functional, cell-based. In outline:
as §1
A general note: A change in cytosolic calcium serves as a functional read-out for many receptors and channels.

A further assay has as its target P2Y purinoceptor 6 (Homo sapiens, UniProt Q15077). In words: Agonist activity at P2Y6 receptor expressed in human 1321 cells at 100 uM by calcium mobilization assay. It is filed as functional, cell-based. In outline: as §1
Assay [2] deals with P2Y purinoceptor 12 (Homo sapiens) (UniProt Q9H244). The experiment in a line: Antagonist activity at P2Y12 receptor assessed as inhibition of ADP-induced human platelet aggregation by washed platelet assay at 100 uM. Format: functional. The method in brief: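 Blood from healthy volunteers was anticoagulated with ACD and spun at 180g for 15 min to give PRP. Platelets were washed three times in HEPES-buffered saline, pH 7.4, with 0.2% BSA and 5 µM PGI2, then resuspended with 0.25 U/mL apyrase. The suspension held 1 mg/mL fibrinogen at 37 °C, stirred at 1000 rpm. Compound (usually 1 nM–100 µM) was added for 2 min, then ADP at EC90 (usually 1–10 µM). Optical aggregation was recorded for 8 min. IC50 came from a four-parameter logistic fit.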
Sequence of P2Y purinoceptor 12 (Homo sapiens) (Q9H244 whole entry): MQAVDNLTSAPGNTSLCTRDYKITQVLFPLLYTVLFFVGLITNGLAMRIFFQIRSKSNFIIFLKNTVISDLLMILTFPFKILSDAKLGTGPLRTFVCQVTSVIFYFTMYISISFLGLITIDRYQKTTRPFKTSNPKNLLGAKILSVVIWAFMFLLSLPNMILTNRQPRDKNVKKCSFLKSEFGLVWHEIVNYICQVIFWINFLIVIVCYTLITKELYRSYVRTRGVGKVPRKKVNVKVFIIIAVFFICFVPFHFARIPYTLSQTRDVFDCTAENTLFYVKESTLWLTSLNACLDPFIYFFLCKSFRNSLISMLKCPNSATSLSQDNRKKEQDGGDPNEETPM

Assay [3] addresses T1, P2Y purinoceptor 2. In words: Agonist activity at P2Y2 receptor expressed in human 1321 cells by calcium mobilization assay. Format: functional, cell-based.

Sequence of P2Y purinoceptor 6 (Q15077 whole entry): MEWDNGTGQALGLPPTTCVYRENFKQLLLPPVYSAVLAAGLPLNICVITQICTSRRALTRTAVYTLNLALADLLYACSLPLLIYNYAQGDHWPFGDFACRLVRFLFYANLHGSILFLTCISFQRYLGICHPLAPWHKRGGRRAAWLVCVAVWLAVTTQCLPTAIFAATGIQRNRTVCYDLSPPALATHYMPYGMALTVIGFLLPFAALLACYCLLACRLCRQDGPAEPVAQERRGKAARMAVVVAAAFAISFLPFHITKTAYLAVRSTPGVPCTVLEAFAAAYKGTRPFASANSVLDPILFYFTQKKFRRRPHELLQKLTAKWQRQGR
Sequence of P2Y purinoceptor 1 (P47900 whole entry): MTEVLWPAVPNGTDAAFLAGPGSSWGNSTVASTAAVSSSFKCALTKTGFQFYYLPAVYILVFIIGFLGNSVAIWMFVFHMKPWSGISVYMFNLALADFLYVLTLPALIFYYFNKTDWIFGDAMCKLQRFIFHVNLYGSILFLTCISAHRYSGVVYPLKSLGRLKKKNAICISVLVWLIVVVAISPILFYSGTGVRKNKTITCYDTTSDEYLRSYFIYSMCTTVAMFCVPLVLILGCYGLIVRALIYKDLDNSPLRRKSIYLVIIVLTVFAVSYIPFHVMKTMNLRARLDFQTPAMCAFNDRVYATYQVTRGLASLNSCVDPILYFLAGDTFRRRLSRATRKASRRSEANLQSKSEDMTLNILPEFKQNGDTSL

As to `O=C(Nc1ccc(F)cc1)Nc1ccn([C@@H]2O[C@H](COP(=O)(O)OP(=O)(O)OP(=O)(O)OP(=O)(O)OC[C@@H]3O[C@H](n4ccc(=O)[nH]c4=O)[C@@H](O)[C@H]3O)[C@H]3O[C@@H](Cc4ccccc4)O[C@H]32)c(=O)n1`, the Activity on P2Y purinoceptor 2 [1] was greater than 5%. In addition, the result on P2Y purinoceptor 1 was inactive.

Take `O=C(Nc1ccc(F)cc1)Nc1ccn([C@@H]2O[C@H](COP(=O)(O)OP(=O)(O)OP(=O)(O)OP(=O)(O)OC[C@@H]3O[C@H](n4ccc(=O)[nH]c4=O)[C@H]4O[C@@H](Cc5ccccc5)O[C@H]43)[C@H]3O[C@@H](Cc4ccccc4)O[C@H]32)c(=O)n1`: the outcome on P2Y purinoceptor 6, on P2Y purinoceptor 2 [1] and on P2Y purinoceptor 1 was inactive.

`O=c1ccn([C@@H]2O[C@H](COP(=O)(O)OP(=O)(O)OP(=O)(O)OP(=O)(O)OC[C@@H]3O[C@H](n4ccc(=O)[nH]c4=O)[C@H]4OC(/C=C/c5ccccc5)O[C@H]43)[C@H]3OC(/C=C/c4ccccc4)O[C@H]32)c(=O)[nH]1` (stereo in doubt; 25): at P2Y purinoceptor 6, the Activity is greater than 5%. For the same molecule, the outcome at P2Y purinoceptor 2 [1] and on P2Y purinoceptor 1 was inactive.

`Nc1ccn([C@@H]2O[C@H](COP(=O)(O)O)[C@H]3O[C@@H](Cc4ccccc4)O[C@H]32)c(=O)n1`: the outcome (at P2Y purinoceptor 6; at P2Y purinoceptor 2 [1]; in assay [2]; at P2Y purinoceptor 1) was inactive.

Consider `O=C(Nc1ccccc1)Nc1ncnc2c1ncn2[C@@H]1O[C@H](COP(=O)(O)OP(=O)(O)O)[C@H]2O[C@@H](Cc3ccccc3)O[C@H]21`, for which the EC50 (as a rule, the concentration needed to bring the measured effect to its halfway point) on P2Y purinoceptor 2 [3] turned out to be 13900 nM. In addition, the Activity at P2Y purinoceptor 6 and on P2Y purinoceptor 1 was greater than 5% in each case.

On to `Nc1ncnc2c1ncn2[C@@H]1O[C@H](COP(=O)(O)OP(=O)(O)OP(=O)(O)OP(=O)(O)OC[C@@H]2O[C@H](n3cnc4c(N)ncnc43)[C@@H](O)[C@H]2O)[C@H]2OC(Cc3ccccc3)O[C@H]21` (some centres not stated), for which the EC50 on P2Y purinoceptor 2 [3] amounted to 52 nM. Moreover, the result at P2Y purinoceptor 6 and at P2Y purinoceptor 1 was inactive.

Turning to `Nc1ncnc2c1ncn2[C@@H]1O[C@H](COP(=O)(O)OP(=O)(O)OP(=O)(O)O)[C@@H](O)[C@H]1O`, in assay [2], the inhibition (usually the change of the read-out against control, counted positive when it falls) came out at 63%.

In the case of `O=c1ccn([C@@H]2O[C@H](COP(=O)(O)OP(=O)(O)OP(=O)(O)OP(=O)(O)OC[C@@H]3O[C@H](n4ccc(=O)[nH]c4=O)[C@@H](O)[C@H]3O)[C@@H]3OC(c4ccccc4)O[C@H]32)c(=O)[nH]1` (some centres not stated), the half-maximal effective concentration (EC50) at P2Y purinoceptor 2 [3] was 192 nM. Besides, the Activity on P2Y purinoceptor 6 is greater than 5%. Also, on P2Y purinoceptor 1, the result was inactive.

For `O=C(Nc1ccc(F)cc1)Nc1ccn([C@@H]2O[C@H](COP(=O)(O)O)[C@H]3O[C@@H](Cc4ccccc4)O[C@H]32)c(=O)n1`, the outcome on P2Y purinoceptor 6, on P2Y purinoceptor 2 [1] and on P2Y purinoceptor 1 was inactive.

As to `O=C(Nc1ccccc1)Nc1ncnc2c1ncn2[C@@H]1O[C@H](COP(=O)(O)OP(=O)(O)OP(=O)(O)OP(=O)(O)OC[C@@H]2O[C@H](n3cnc4c(NC(=O)Nc5ccccc5)ncnc43)[C@H]3O[C@@H](Cc4ccccc4)O[C@H]32)[C@H]2O[C@@H](Cc3ccccc3)O[C@H]21`, the result on P2Y purinoceptor 2 [1] and on P2Y purinoceptor 1 was inactive.

For the molecule `Nc1ncnc2c1ncn2[C@@H]1O[C@H](COP(=O)(O)OP(=O)(O)OP(=O)(O)OP(=O)(O)OC[C@@H]2O[C@H](n3cnc4c(N)ncnc43)[C@H]3OC(Cc4ccccc4)O[C@H]32)[C@H]2OC(Cc3ccccc3)O[C@H]21` (some centres not stated), the outcome at P2Y purinoceptor 6 and at P2Y purinoceptor 1 was inactive. Moreover, the Activity at P2Y purinoceptor 2 [1] is greater than 5%.

For `Nc1ccn([C@@H]2O[C@H](COP(=O)(O)OP(=O)(O)OP(=O)(O)OP(=O)(O)OC[C@@H]3O[C@H](n4ccc(=O)[nH]c4=O)[C@H]4OC(Cc5ccccc5)O[C@H]43)[C@H]3OC(Cc4ccccc4)O[C@H]32)c(=O)n1` (some centres not stated), the outcome on P2Y purinoceptor 6, at P2Y purinoceptor 2 [1] and on P2Y purinoceptor 1 was inactive.

For `O=c1ccn([C@@H]2O[C@H](COP(=O)(O)OP(=O)(O)OP(=O)(O)OP(=O)(O)OC[C@@H]3O[C@H](n4ccc(=O)[nH]c4=O)[C@@H](O)[C@H]3O)[C@H]3OC(C#Cc4ccccc4)O[C@H]32)c(=O)[nH]1` (stereo in doubt; 26), the EC50 on P2Y purinoceptor 2 [3] was determined as 68 nM. For the same molecule, the outcome on P2Y purinoceptor 1 was inactive.

Regarding `CCCCCCCC1O[C@@H]2[C@H](O1)[C@@H](COP(=O)(O)OP(=O)(O)OP(=O)(O)OP(=O)(O)OC[C@@H]1O[C@H](n3ccc(=O)[nH]c3=O)[C@H]3OC(CCCCCCC)O[C@H]31)O[C@H]2n1ccc(=O)[nH]c1=O` (some centres not stated), the outcome on P2Y purinoceptor 6 and on P2Y purinoceptor 1 was inactive.

As for `O=c1ccn([C@@H]2O[C@H](COP(=O)(O)OP(=O)(O)OP(=O)(O)OC[C@@H]3O[C@H](n4ccc(=O)[nH]c4=O)[C@H]4OC(Cc5ccccc5)O[C@H]43)[C@H]3OC(Cc4ccccc4)O[C@H]32)c(=O)[nH]1` (some centres not stated), the outcome at P2Y purinoceptor 6, at P2Y purinoceptor 2 [1] and at P2Y purinoceptor 1 was inactive.

For the molecule `O=C(Nc1ccc(F)cc1)Nc1ccn([C@@H]2O[C@H](COP(=O)(O)O)C(O)C2O)c(=O)n1` (single isomer, unassigned), the outcome in assay [2] was inactive.

As to `O=c1ccn([C@@H]2O[C@H](COP(=O)(O)OP(=O)(O)OP(=O)(O)OP(=O)(O)OC[C@@H]3O[C@H](n4ccc(=O)[nH]c4=O)[C@H]4OC(c5ccccc5)O[C@H]43)[C@H]3OC(c4ccccc4)O[C@H]32)c(=O)[nH]1` (some centres not stated), the EC50 on P2Y purinoceptor 2 [3] stood at 3070 nM. Besides, the result on P2Y purinoceptor 6 and on P2Y purinoceptor 1 was inactive.

For `CNc1ccccc1C(=O)O[C@H]1[C@@H](O)[C@H](n2ccc(=O)[nH]c2=O)O[C@@H]1COP(=O)(O)OP(=O)(O)OP(=O)(O)OP(=O)(O)OC[C@@H]1O[C@H](n2ccc(=O)[nH]c2=O)[C@@H](OC(=O)c2ccccc2NC)[C@H]1O`, at P2Y purinoceptor 2 [3], the concentration for a half-maximal effect (EC50) stood at 5470 nM. The Activity on P2Y purinoceptor 6 is greater than 5%. Also, the outcome on P2Y purinoceptor 1 was inactive.

For the molecule `O=c1ccn([C@@H]2O[C@H](COP(=O)(O)OP(=O)(O)OP(=O)(O)OP(=O)(O)OC[C@@H]3O[C@H](n4ccc(=O)[nH]c4=O)[C@@H](O)[C@H]3O)[C@H]3OC(/C=C/c4ccccc4)O[C@H]32)c(=O)[nH]1` (stereo in doubt; 24), at P2Y purinoceptor 2 [3], the half-maximal effective concentration (EC50) was found to be 155 nM. The result on P2Y purinoceptor 1 was inactive.

For the molecule `O=c1ccn([C@@H]2O[C@H](COP(=O)(O)OP(=O)(O)OP(=O)(O)OP(=O)(O)OC[C@@H]3O[C@H](n4ccc(=O)[nH]c4=O)[C@@H](O)[C@H]3O)[C@@H]3OC(Cc4ccccc4)O[C@H]32)c(=O)[nH]1` (some centres not stated), the concentration for a half-maximal effect (EC50) on P2Y purinoceptor 2 [3] amounted to 94 nM. For the same molecule, the Activity on P2Y purinoceptor 6 was greater than 5%. The outcome on P2Y purinoceptor 1 was inactive.

Consider `O=C(Nc1ccc(F)cc1)Nc1ccn([C@@H]2O[C@H](COP(=O)(O)OP(=O)(O)OP(=O)(O)OP(=O)(O)OC[C@@H]3O[C@H](n4ccc(=O)[nH]c4=O)[C@H]4O[C@@H](Cc5ccccc5)O[C@H]43)[C@@H](O)[C@H]2O)c(=O)n1`, for which the result at P2Y purinoceptor 2 [1] and on P2Y purinoceptor 1 was inactive.

In the case of `CCCCCCCC1O[C@@H]2[C@H](O1)[C@@H](COP(=O)(O)OP(=O)(O)OP(=O)(O)OP(=O)(O)OC[C@@H]1O[C@H](n3ccc(=O)[nH]c3=O)[C@@H](O)[C@H]1O)O[C@H]2n1ccc(=O)[nH]c1=O` (some centres not stated), the half-maximal effective concentration (EC50) on P2Y purinoceptor 2 [3] is 147 nM. Moreover, on P2Y purinoceptor 6, the Activity was greater than 5%. For the same molecule, the outcome on P2Y purinoceptor 1 was inactive.
